Screening results as filed in PubChem BioAssay.
In the library only some 3.1% were active in any assay of this set; here they are far more common.
EWS-Fli inh = EWS/Fli-driven NR0B1 reporter inhibitors, primary screen, A673 cells, NR0B1 luciferase, luminescence, MLPCN library; viability-normalised; inhibition, % at 12.6 µM; hit rate 0.67% among 350,000; AID 651661, 2012;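 active = mean inhibition of at least 50% after viability correction, with every replicate also passing that limit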;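 note: firefly luciferase signal divided by Alamar Blue viability fluorescence both relative to DMSO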
HIV Env fusion = inhibitors of HIV-1 Env-driven cell-cell fusion, primary screen, HeLa-JRFL effector, CEM21 target cells, luciferase. inhibition, % at 12.3 µM. hit rate 1.1% among 360,000. AID 651610, 2012;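 active = mean replicate inhibition score of at least 50 and every replicate individually at or above 50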;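 note: 0% = plate neutral controls and 100% = maraviroc near 300 nM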
PAX8 inh HTS = inhibitors of PAX8-driven TPO luciferase reporter, primary screen, RMG-I cells, single concentration | SteadyGlo, 24 h | inhibition, % at 12.6 µM | AID 652154, 2013 | hit rate 1.2% among 360,000;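 active = mean replicate inhibition at least 60% with every replicate also reaching 60%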;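 note: luciferase light reporting Pax8 driven TPO promoter activity; plate controls were median of neutral control wells for no effect and mitoxantrone controls for full effect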
FGF22 binding = binders of human FGF22 protein, primary screen, FGF22 synaptogenesis inhibitor project, biophysical, thermal shift, single point; hit rate 1.5% among 340,000; Fibroblast growth factor 22 (Homo sapiens), Q9HCT0; recombinant FGF22 thermal shift, SYPRO orange fluorescence; percent of sucrose octasulfate shift, DMSO zero; activity (Tm shift, normalised), % at 9.99 µM;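 active = mean Tm shift, scaled 0 neutral to 100 positive control, at about 1.3% or above, every replicate too, limit read from the data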
Target sequence (Q9HCT0 whole entry, looked up): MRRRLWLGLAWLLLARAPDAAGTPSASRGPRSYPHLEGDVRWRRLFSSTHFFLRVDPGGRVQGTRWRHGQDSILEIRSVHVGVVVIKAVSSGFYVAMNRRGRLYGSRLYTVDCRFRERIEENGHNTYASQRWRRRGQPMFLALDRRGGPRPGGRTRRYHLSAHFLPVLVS
FN deposition inh = inhibitors of fibronectin matrix deposition, primary screen, AH1F cells, Alexa488-fibronectin fluorescence, plate reader | AH1F fibroblasts, overnight | inhibition, % at 12.6 µM | hit rate 0.086% among 350,000;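 active = mean inhibition across replicates of 30% or more, regardless of how many single replicates reach that level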;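 note: positive control wells lacked labelled fibronectin entirely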
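Material: AH1F fibroblast monolayer depositing Alexa488-labelled fibronectin into matrix | Input: 10000 AH1F cells/well | Medium: DMEM plus 2% serum, read in PBS | Reagent: Alexa488-fibronectin, 24 nM final in well | Compound dosing: One dose per compound, pinned | Schedule: 1 h adhesion, overnight exposure | Measured by: Fluorescence at 485 nm excitation, 525 nm emission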
PGC1a acetyl inh = inhibitors of PGC1a acetylation signal, primary screen, cell-based, U2OS, AlphaScreen, inhibitor mode; AlphaScreen anti-acetyl-lysine; with virally co-expressed GCN5 acetyltransferase; inhibition, % at 15.6 µM; hit rate 0.17% among 350,000;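 active = every replicate shows inhibition of at least 40%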;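 note: 0% = neutral control wells and 100% = positive control wells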
The depositor's hits bear a star; ? = inconclusive; · = no result shown; [ ] = dose if it differs, or a comment.

SMILES	EWS-Fli inh	HIV Env fusion	PAX8 inh HTS	FGF22 binding	FN deposition inh	PGC1a acetyl inh
COc1ccc(CNC(=O)NCCc2c[nH]c3ccccc23)cc1	8.3	-19.3	3.1	0.0	-3.1	9.4
Cc1cc(C(=O)Nc2cnc3ccccc3c2)ccc1[N+](=O)[O-]	-74.3	-24.2	-117.3	0.1	-5.0	·
Cc1cc(C2=NNC(=NC3CC3)SC2)c(C)n1-c1ccccc1	89.3*	39.7	77.0*	0.2	5.7	·
CCCNC(=O)C[C@H]1CC[C@H]2[C@H](COc3ccc(NC(=O)Nc4c(C)noc4C)cc3C(=O)N2C)O1	0.1	·	-16.2	-0.1	-38.9	0.0
O=S(=O)(c1ccc2c(c1)OCCO2)N1CCC(c2nc3ccccc3[nH]2)CC1	·	1.7	·	·	-0.6	·
CC1Cc2ccccc2N1C(=S)NC(=O)c1ccc(Cl)cc1Cl (centres undefined)	17.4	·	62.5*	1.1	4.7	-2.3
Cc1cc2ccccc2nc1SCC(=O)NC1CCCC1	7.2	1.6	15.0	43.0*	-12.1	2.3
CCS(=O)(=O)c1ncc(Cl)c(C(=O)Nc2ccccc2OC)n1	?	0.8	5.1	0.0	7.2	·
Cc1cc2ccccc2nc1SCC(=O)NC1CCCCC1	3.1	-0.1	-3.0	0.2	-6.1	-4.7
Cc1noc(C)c1COc1cccc(C(=O)NCCc2c[nH]c3ccccc23)c1	54.7*	-18.0	13.0	0.0	14.6	4.5
Cc1oc(-c2ccc(Cl)cc2)nc1CN1CCCC(C(=O)NCc2ccccn2)C1 (centres undefined)	·	25.2	0.7	·	-3.9	0.4
CCCC(=O)NC(c1ccc(C(C)C)cc1)c1ccc2cccnc2c1O (centres undefined)	44.6	-276.0	95.3*	-0.3	-8.5	·
Cc1ccc(S(=O)(=O)Nc2ccc3c(c2)CC(=O)N([C@@H](C)CO)C[C@@H](C)[C@H](CN(C)Cc2ccccc2)O3)cc1	7.5	·	3.5	-0.1	·	-4.9
c1ccc2c(-c3csc(-c4ccncc4)n3)c[nH]c2c1	-33.2	-144.5	-22.2	-0.3	32.8*	-3.1
COc1ccc(N2C(=O)N3[C@H](c4ccc(Cl)cc4)[C@@H]4C(=O)N(C5CCCCC5)C(=O)[C@@H]4[C@]3(Cc3ccc(Cl)cc3)C2=O)cc1	-15.6	87.7*	-20.4	-0.3	-2.3	0.4
CCC(=O)NC(c1cc(Cl)c2cccnc2c1O)C1CC1 (centres undefined)	26.8	44.0	65.6*	-0.2	8.9	·
C[C@H]1CN([C@@H](C)CO)C(=O)Cc2cc(N(C)C)ccc2O[C@H]1CN(C)Cc1ccc(C(=O)Nc2ccccc2N)cc1	·	·	·	·	-8.1	·
O=c1cc(-c2ccccc2Cl)oc2c([N+](=O)[O-])c(O)cc(O)c12	-12.7	65.2*	-100.2	0.1	-15.0	·
C[C@H](CO)N1C[C@H](C)[C@@H](CN(C)C)Oc2ccc(NS(=O)(=O)c3cccs3)cc2CC1=O	-0.9	·	4.2	-0.1	·	1.4
CNC[C@@H]1Oc2ccc(NS(=O)(=O)c3ccc(C)cc3)cc2CC(=O)N([C@H](C)CO)C[C@H]1C	-3.2	·	-20.6	-0.2	·	-4.3
COc1cc(C=C2C(=O)C=CC2=O)ccc1O	46.3	-190.3	106.0*	-0.5	28.6	·
COc1ccc(NC(=O)c2noc(C(C)C)c2[N+](=O)[O-])cc1	-5.2	11.9	-0.5	0.5	-4.4	7.4
C[C@H](CO)N1C[C@H](C)[C@H](CN(C)C)Oc2ccc(NC(=O)CCCCCC(=O)Nc3ccccc3N)cc2C1=O	-9.3	·	-27.3	-0.2	-3.4	14.4
COc1ccc2c3c(n(C)c2c1)[C@H](CO)NCC31CCN(Cc2ccccc2Cl)CC1	7.2	·	·	-0.1	16.9	-3.4
CN(C)C/C=C/C(O)(c1ccccc1)c1ccccc1	-0.4	-0.2	0.7	0.3	-3.5	5.4
C[C@@H]1CN([C@@H](C)CO)C(=O)c2cc(NS(C)(=O)=O)ccc2O[C@H]1CN(C)C(=O)Nc1cccc2ccccc12	·	8.6[16.7 µM]	19.5	-0.3	·	-0.6
